Experimental data as given in ChEMBL document CHEMBL1649277, “Inhibition of herpesvirus replication by 5-substituted 4'-thiopyrimidine nucleosides” (Antimicrob Agents Chemother, 2009).
Active and inactive are the calls of the source. The rule behind the calls is not given here.

Columns and labels:
[1] = test system: Human alphaherpesvirus 2; test: Antiviral activity against HSV2 infected in BALB/c mouse assessed mean time to virus-induced death at 30 mg/kg, po BID administered 24 hrs post infection; assay type: functional
[2] = Selectivity index, ratio of CC50 for HFF to EC50 for VZV Ellan infected in HFF
[3] = Cytotoxicity against human Akata cells after 3 days by MTS assay; assay type: cell-based
Outline: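 Akata cells were plated as for the EBV assay but not induced with anti-IgG. Viability was read at the same time as the antiviral endpoint: MTS was added, plates incubated 4 h at 37°C, and formazan absorbance read at 490 nm. Medium-only control wells were included. CC50 was the concentration reducing viable cells by 50%.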

[4] = test system: Human alphaherpesvirus 2; test: Antiviral activity against HSV2 infected in BALB/c mouse assessed as virus-induced mortality rate at 30 mg/kg, po BID administered 24 hrs post infection; assay type: functional
[5] = test system: Human alphaherpesvirus 2; test: Antiviral activity against HSV2 infected in BALB/c mouse assessed mean time to virus-induced death at 30 mg/kg, po BID administered 48 hrs post infection; assay type: functional
[6] = test system: Human betaherpesvirus 5; test: Antiviral activity against human cytomegalovirus 1117 harboring UL54 K513N mutant gene infected in HFF after 8 to 10 days by plaque reduction assay; assay type: functional, organism-based; conditions: Human betaherpesvirus 5, 1117
Outline: (§1)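 Plaque reduction in confluent HFF with six serial dilutions (top 100 μM) and no immunoglobulin added. Virus was adsorbed 1 h on triplicate wells. Cells were incubated 8 days, stained with 0.017% neutral red in PBS, and plaques counted. EC50 is the concentration reducing plaque number by 50%.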

[7] = test system: Human alphaherpesvirus 2; test: Antiviral activity against HSV2 MS infected in HFF assessed as inhibition of viral DNA synthesis-associated incorporation in DNA by immunofluorescence assay; assay type: functional, organism-based
Outline: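 HFF on coverslips were infected with HSV-2 MS or the resistant isolate (MOI 0.2 PFU/cell) for 48 h. Cells were pulsed with BrdUrd or 10 μM test compound for 30 min before fixation. Incorporation was detected with a cross-reacting anti-BrdUrd monoclonal antibody, infected cells with anti-155-kDa nucleocapsid antibody, and nuclei with DAPI.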

[8] = test system: Human alphaherpesvirus 2; test: Antiviral activity against HSV2 infected in BALB/c mouse assessed mean time to virus-induced death at 10 mg/kg, po BID administered 48 hrs post infection; assay type: functional
[9] = test system: Human alphaherpesvirus 1; test: Antiviral activity against HSV1 PAA5 harboring polymerase R842S mutant gene infected in HFF after 3 days by plaque reduction assay; assay type: functional, organism-based; conditions: Human alphaherpesvirus 1, PAA5, 72 h
Outline: (§2)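 Confluent HFF monolayers (passage <10) were infected in triplicate wells at 20–30 plaques per well, with 1 h adsorption and rocking every 15 min. Six serial dilutions (top 100 μM) were made in MEM with 2% FBS and pooled human immunoglobulin. Cells were incubated 3 days and stained with crystal violet. Plaques were counted, and EC50 was interpolated from plaque reduction.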

[10] = test system: Human gammaherpesvirus 8; test: Antiviral activity against Human herpesvirus 8 infected in human BCBL1 cells assessed as inhibition of viral replication after 7 days; assay type: functional, organism-based; conditions: Human gammaherpesvirus 8, BCBL1, 168 h
Outline: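 BCBL1 cells in RPMI 1640 with 10% FBS, compound diluted in triplicate wells with a top concentration of 100 μM. Lytic infection was induced with phorbol 12-myristate 13-acetate at 100 ng/ml final. After 7 days at 37°C in humidified CO2, viral DNA in total DNA was measured by TaqMan qPCR. EC50 was taken as 50% reduction of viral DNA.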

[11] = test system: Human alphaherpesvirus 1; test: Antiviral activity against HSV1 E377 infected in HFF after 3 days by plaque reduction assay; assay type: functional, organism-based; conditions: Human alphaherpesvirus 1, E377, 72 h; outline: as §2
[12] = test system: Human alphaherpesvirus 2; test: Antiviral activity against HSV2 infected in BALB/c mouse assessed as virus-induced mortality rate at […], po BID administered 72 hrs post infection; assay type: functional
[13] = Selectivity index, ratio of CC50 for human Akata cells to EC50 for Epstein-Barr virus infected in human Akata cells; assay type: toxicity, cell-based; conditions: read-out: Ratio CC50/EC50
[14] = Cytotoxicity against human BCBL1 cells after 3 days by MTS assay; assay type: cell-based
[15] = test system: Human betaherpesvirus 5; test: Antiviral activity against human cytomegalovirus 759D100 harboring deletion mutation in UL97 gene and UL54 A987G mutant gene infected in HFF after 8 to 10 days by plaque reduction assay; assay type: functional, organism-based; conditions: Human betaherpesvirus 5, 759D100; outline: as §1
[16] = test system: Human alphaherpesvirus 2; test: Antiviral activity against HSV2 infected in BALB/c mouse assessed as virus-induced mortality rate at […], po BID administered 24 hrs post infection; assay type: functional
[17] = test system: Human alphaherpesvirus 2; test: Antiviral activity against HSV2 infected in BALB/c mouse assessed mean time to virus-induced death at […], po BID administered 48 hrs post infection; assay type: functional
[18] = test system: Human betaherpesvirus 5; test: Antiviral activity against human cytomegalovirus VR4955 harboring UL54 T700A mutant gene infected in HFF after 8 to 10 days by plaque reduction assay; assay type: functional, organism-based; conditions: Human betaherpesvirus 5, VR4955; outline: as §1
[19] = Cytotoxicity against HFF after 3 days by MTS assay; assay type: cell-based; conditions: human, HFF cells
[20] = test system: Human betaherpesvirus 5; test: Antiviral activity against human cytomegalovirus PFAB300 harboring UL54 L724V mutant gene infected in HFF after 8 to 10 days by plaque reduction assay; assay type: functional, organism-based; conditions: Human betaherpesvirus 5, PFAB300; outline: as §1
[21] = test system: Human alphaherpesvirus 2; test: Selectivity ratio of EC50 for 4'-thioIDU-resistant HSV2 infected in HFF to EC50 for HSV2 MS infected in HFF; assay type: functional
[22] = test system: Human alphaherpesvirus 2; test: Antiviral activity against HSV2 infected in BALB/c mouse assessed as virus-induced mortality rate at 10 mg/kg, po BID administered 72 hrs post infection; assay type: functional
[23] = test system: Human alphaherpesvirus 1; test: Antiviral activity against HSV1 DM2.1 harboring frameshift mutation in TK infected in HFF after 3 days by plaque reduction assay; assay type: functional, organism-based; conditions: Human alphaherpesvirus 1, DM2.1, 72 h; outline: as §2
[24] = test system: Human alphaherpesvirus 2; test: Antiviral activity against HSV2 12247 harboring TK C337Y mutant gene infected in HFF after 3 days by plaque reduction assay; assay type: functional, organism-based; conditions: Human alphaherpesvirus 2, 12247, 72 h; outline: as §2
[25] = test system: Human alphaherpesvirus 2; test: Antiviral activity against HSV2 infected in BALB/c mouse assessed mean time to virus-induced death at 30 mg/kg, po BID administered 72 hrs post infection; assay type: functional
[26] = test system: Human alphaherpesvirus 2; test: Antiviral activity against HSV2 infected in BALB/c mouse assessed as virus-induced mortality rate at […], po BID administered 48 hrs post infection; assay type: functional
[27] = test system: Human alphaherpesvirus 2; test: Antiviral activity against 4'-thioIDU-resistant HSV2 infected in HFF after 3 days by plaque reduction assay; assay type: functional, organism-based; conditions: Human alphaherpesvirus 2, 72 h; outline: as §2
[28] = Selectivity index, ratio of CC50 for HFF to EC50 for […] infected in HFF
[29] = test system: Human alphaherpesvirus 1; test: Antiviral activity against HSV1 B-2006 harboring frameshift mutation at Q185 in TK infected in HFF after 3 days by plaque reduction assay; assay type: functional, organism-based; conditions: Human alphaherpesvirus 1, B-2006, 72 h; outline: as §2
[30] = Selectivity index, ratio of CC50 for HFF to EC50 for HSV2 MS infected in HFF
[31] = test system: Human alphaherpesvirus 2; test: Antiviral activity against HSV2 infected in BALB/c mouse assessed mean time to virus-induced death at […], po BID administered 72 hrs post infection; assay type: functional
[32] = test system: Human alphaherpesvirus 2; test: Antiviral activity against HSV2 13077 harboring TK R223H mutant gene infected in HFF after 3 days by plaque reduction assay; assay type: functional, organism-based; conditions: Human alphaherpesvirus 2, 13077, 72 h; outline: as §2

In the case of O=c1[nH]c(=O)n([C@H]2C[C@H](O)[C@@H](CO)S2)cc1I, the Time [1] is reported as 12.1 days, the Ratio CC50/EC50 [2] is reported as 35 and the CC50 at 72 h [3] is reported as 0.68 µM. The Activity [4] was 100%, the Time [5] was 12.8 days and the EC50 [6] was 4.4 µM. The inhibition [7] was “Active”, the Time [8] was 10.4 days and the EC50 [9] was 28 µM. For the same molecule, the EC50 [10] was > 4 µM, the EC50 [11] was 1.2 µM and the Activity [12] was 100%. For the same molecule, the selectivity ratio [13] was < 4.3, the CC50 at 72 h [14] was 14 µM and the EC50 [15] was 14 µM. It also gave an Activity [16] of 100%, a Time [17] of 9.4 days and an EC50 [18] of 8 µM. The CC50 at 72 h [19] was > 70 µM, the EC50 [20] was 25 µM and the “Ratio EC50” value [21] was 108. The Activity [22] was 73%, the EC50 [23] was > 444 µM and the EC50 [24] was > 444 µM. The Time [25] was 11.7 days, the Activity [26] was 93% and the EC50 [27] was 57 µM. The Ratio CC50/EC50 [28] was > 1250, the EC50 [29] was > 444 µM and the Ratio CC50/EC50 [30] was > 140. For the same molecule, the Time [31] was 10 days and the EC50 [32] was > 343 µM.
